Source: ChEMBL document CHEMBL4004819, “Discovery of a Phosphoinositide 3-Kinase (PI3K) β/δ Inhibitor for the Treatment of Phosphatase and Tensin Homolog (PTEN) Deficient Tumors: Building PI3Kβ Potency in a PI3Kδ-Selective Template by Targeting Nonconserved Asp856” (J Med Chem, 2017)

Assays:
[1] = target: Phosphatidylinositol 4,5-bisphosphate 3-kinase catalytic subunit gamma isoform (Homo sapiens, UniProt P48736); experiment: Inhibition of human full length PI3Kgamma using PIP2/ATP as substrate after 30 mins by TR-FRET assay
[2] = Drug metabolism in human hepatocytes assessed as formation of oxidative metabolite of pyrimidine moiety; format: ADME, cell-based, Hepatocyte
[3] = target: PI3-kinase p110-alpha/p85-alpha (Homo sapiens, UniProt P42336); experiment: Inhibition of human full length PI3K p110alpha/p85 alpha using PIP2/ATP as substrate after 30 mins by TR-FRET assay
[4] = target: PI3-kinase p110-delta/p85-alpha (Homo sapiens, UniProt O00329); experiment: Inhibition of human full length PI3K p110delta/p85 alpha using PIP2/ATP as substrate after 30 mins by TR-FRET assay
[5] = system: Mus musculus; experiment: In vivo inhibition of PI3Kbeta in CB17 SCID mouse xenografted with human PTEN-deficient androgen responsive LNCAP cells assessed as inhibition of AKT1 phosphorylation at Serine 473 at […] administered by oral gavage and measured after 8 hrs; format: functional
[6] = system: LNCaP; experiment: Antitumor activity against human PTEN-deficient androgen responsive LNCAP cells xenografted in CB17 SCID mouse assessed as tumor growth inhibition at 3 mg/kg administered by oral gavage twice daily for 14 days; format: functional; details: 336 h, read-out: TGI
Method in brief: (§1)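 Mice bearing LNCaP tumours were dosed at 15, 7.5 and 3 mg/kg twice a day. Tumour volume (mm3) was measured twice a week throughout. Growth inhibition was calculated after the final dose for each dose group.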

[7] = Inhibition of human CYP450; format: ADME
Method in brief: (§2)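 Measured in binding assays against major human CYP450 enzymes and hERG.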

[8] = target: Voltage-gated inwardly rectifying potassium channel KCNH2 (Homo sapiens, UniProt Q12809); experiment: Inhibition of human ERG; method in brief: as §2
[9] = Inhibition of PI3Kbeta mutant in PTEN-deficient human A498 cells assessed decrease in AKT1 phosphorylation at Ser473 after 2 hrs; details: A498, 2 h
[10] = system: PC-3; experiment: Growth inhibition of PTEN-deficient human PC3 cells after 72 hrs by Celltiter-Glo reagent based assay; format: functional; details: PC-3, 72 h
[11] = system: LNCaP; experiment: Growth inhibition of PTEN-deficient human LNCAP cells after 72 hrs by Celltiter-Glo reagent based assay; format: functional
[12] = system: MDA-MB-415; experiment: Growth inhibition of PTEN-deficient human MDA-MB-415 cells after 72 hrs by Celltiter-Glo reagent based assay; format: functional; details: MDA-MB-415, 72 h
[13] = system: ZR-75-1; experiment: Growth inhibition of PTEN-deficient human ZR-75-1 cells after 72 hrs by Celltiter-Glo reagent based assay; format: functional; details: ZR-75-1, 72 h
[14] = system: A498; experiment: Growth inhibition of human A498 cells harboring PI3Kbeta mutant after 72 hrs by Celltiter-Glo reagent based assay; format: functional; details: A498, 72 h
[15] = Permeability from apical to basolateral side in human Caco2 cells; format: ADME, cell-based; details: Caco-2, read-out: permeability
[16] = Permeability from basolateral to apical side in human Caco2 cells; format: ADME, cell-based; details: Caco-2, read-out: permeability
[17] = Clearance in Sprague-Dawley rat at 1 mg/kg, iv administered via infusion over 30 mins measured over 24 hrs by LC/MS/MS analysis; format: ADME, organism-based; details: in vivo
[18] = Unbound fraction in Sprague-Dawley rat plasma; format: ADME, cell-free
[19] = Clearance in Sprague-Dawley rat plasma at 1 mg/kg, iv administered via infusion over 30 mins measured over 24 hrs by LC/MS/MS analysis; format: ADME, organism-based
Method in brief: (§3)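 Single intravenous dose of 1 mg/kg. Half-life, mean residence time and steady-state volume of distribution were taken from the iv arm. Values are mean ± SD, n=3 animals per route.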

[20] = Volume of distribution at steady state in Sprague-Dawley rat plasma at 1 mg/kg, iv administered via infusion over 30 mins measured over 24 hrs by LC/MS/MS analysis; format: ADME, organism-based; details: read-out: Vdss; method in brief: as §3
[21] = Apparent terminal half life in Sprague-Dawley rat plasma at 1 mg/kg, iv administered via infusion over 30 mins measured over 24 hrs by LC/MS/MS analysis; format: ADME, organism-based; details: read-out: betat1/2(app) (converted); method in brief: as §3
[22] = Mean residence time in Sprague-Dawley rat plasma at 1 mg/kg, iv administered via infusion over 30 mins measured over 24 hrs by LC/MS/MS analysis; format: ADME, organism-based; method in brief: as §3
[23] = Oral bioavailability in Sprague-Dawley rat plasma at 5 mg/kg administered via gavage by LC/MS/MS analysis; format: ADME, organism-based
Method in brief: (§4)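 Oral dose of 5 mg/kg, formulated in 5% ethanol, 50% PEG 300 and 45% water. Bioavailability was referenced to the separate 1 mg/kg intravenous arm. Values are mean ± SD, n=3 animals per route.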

[24] = Unbound fraction in Beagle dog plasma; format: ADME, cell-free, Canis lupus familiaris
[25] = Clearance in Beagle dog plasma at 1 mg/kg, iv administered via infusion over 30 mins measured over 24 hrs by LC/MS/MS analysis; format: ADME, organism-based, Canis lupus familiaris; method in brief: as §3
[26] = Volume of distribution at steady state in Beagle dog plasma at 1 mg/kg, iv administered via infusion over 30 mins measured over 24 hrs by LC/MS/MS analysis; format: ADME, organism-based, Canis lupus familiaris; details: read-out: Vdss; method in brief: as §3
[27] = Apparent terminal half life in Beagle dog plasma at 1 mg/kg, iv administered via infusion over 30 mins measured over 24 hrs by LC/MS/MS analysis; format: ADME, organism-based, Canis lupus familiaris; details: read-out: betat1/2(app) (converted); method in brief: as §3
[28] = Mean residence time in Beagle dog plasma at 1 mg/kg, iv administered via infusion over 30 mins measured over 24 hrs by LC/MS/MS analysis; format: ADME, organism-based, Canis lupus familiaris; method in brief: as §3
[29] = Oral bioavailability in Beagle dog plasma at 5 mg/kg administered via gavage by LC/MS/MS analysis; format: ADME, organism-based, Canis lupus familiaris; method in brief: as §4
[30] = Unbound fraction in cynomolgus monkey plasma; format: ADME, cell-free, Macaca fascicularis
[31] = Clearance in cynomolgus monkey plasma at 1 mg/kg, iv administered via infusion over 30 mins measured over 24 hrs by LC/MS/MS analysis; format: ADME, organism-based, Macaca fascicularis; method in brief: as §3
[32] = Volume of distribution at steady state in cynomolgus monkey at 1 mg/kg, iv administered via infusion over 30 mins measured over 24 hrs by LC/MS/MS analysis; format: ADME, organism-based, Macaca fascicularis; details: in vivo, read-out: Vdss; method in brief: as §3
[33] = Apparent terminal half life in cynomolgus monkey plasma at 1 mg/kg, iv administered via infusion over 30 mins measured over 24 hrs by LC/MS/MS analysis; format: ADME, organism-based, Macaca fascicularis; details: read-out: betat1/2(app) (converted); method in brief: as §3
[34] = Mean residence time in cynomolgus monkey plasma at 1 mg/kg, iv administered via infusion over 30 mins measured over 24 hrs by LC/MS/MS analysis; format: ADME, organism-based, Macaca fascicularis; method in brief: as §3
[35] = Oral bioavailability in cynomolgus monkey plasma at 5 mg/kg administered via gavage by LC/MS/MS analysis; format: ADME, organism-based, Macaca fascicularis; method in brief: as §4
[36] = Unbound fraction in rhesus monkey plasma; format: ADME, cell-free, Macaca mulatta
[37] = Clearance in rhesus monkey plasma at 1 mg/kg, iv administered via infusion over 30 mins measured over 24 hrs by LC/MS/MS analysis; format: ADME, organism-based, Macaca mulatta; method in brief: as §3
[38] = Volume of distribution at steady state in rhesus monkey at 1 mg/kg, iv administered via infusion over 30 mins measured over 24 hrs by LC/MS/MS analysis; format: ADME, organism-based, Macaca mulatta; details: in vivo, read-out: Vdss; method in brief: as §3
[39] = Apparent terminal half life in rhesus monkey plasma at 1 mg/kg, iv administered via infusion over 30 mins measured over 24 hrs by LC/MS/MS analysis; format: ADME, organism-based, Macaca mulatta; details: read-out: betat1/2(app) (converted); method in brief: as §3
[40] = Mean residence time in rhesus monkey plasma at 1 mg/kg, iv administered via infusion over 30 mins measured over 24 hrs by LC/MS/MS analysis; format: ADME, organism-based, Macaca mulatta; method in brief: as §3
[41] = system: LNCaP; experiment: Antitumor activity against human PTEN-deficient androgen responsive LNCAP cells xenografted in CB17 SCID mouse assessed as tumor growth inhibition at 15 mg/kg administered by oral gavage twice daily for 14 days; format: functional; details: 336 h, read-out: TGI; method in brief: as §1
[42] = system: LNCaP; experiment: Antitumor activity against human PTEN-deficient androgen responsive LNCAP cells xenografted in CB17 SCID mouse assessed as tumor growth inhibition at […] administered by oral gavage twice daily for 14 days; format: functional; details: 336 h, read-out: TGI
[43] = system: LNCaP; experiment: Antitumor activity against human PTEN-deficient androgen responsive LNCAP cells xenografted in CB17 SCID mouse administered by oral gavage twice daily for 14 days; format: functional; details: 336 h, read-out: MED; method in brief: as §1
[44] = system: Mus musculus; experiment: In vivo inhibition of PI3Kbeta in CB17 SCID mouse xenografted with human PTEN-deficient androgen responsive LNCAP cells assessed as inhibition of AKT1 phosphorylation at Serine 473 at 15 mg/kg administered by oral gavage and measured after 2 hrs; format: functional

Chain of Phosphatidylinositol 4,5-bisphosphate 3-kinase catalytic subunit gamma isoform (P48736 whole entry, canonical isoform): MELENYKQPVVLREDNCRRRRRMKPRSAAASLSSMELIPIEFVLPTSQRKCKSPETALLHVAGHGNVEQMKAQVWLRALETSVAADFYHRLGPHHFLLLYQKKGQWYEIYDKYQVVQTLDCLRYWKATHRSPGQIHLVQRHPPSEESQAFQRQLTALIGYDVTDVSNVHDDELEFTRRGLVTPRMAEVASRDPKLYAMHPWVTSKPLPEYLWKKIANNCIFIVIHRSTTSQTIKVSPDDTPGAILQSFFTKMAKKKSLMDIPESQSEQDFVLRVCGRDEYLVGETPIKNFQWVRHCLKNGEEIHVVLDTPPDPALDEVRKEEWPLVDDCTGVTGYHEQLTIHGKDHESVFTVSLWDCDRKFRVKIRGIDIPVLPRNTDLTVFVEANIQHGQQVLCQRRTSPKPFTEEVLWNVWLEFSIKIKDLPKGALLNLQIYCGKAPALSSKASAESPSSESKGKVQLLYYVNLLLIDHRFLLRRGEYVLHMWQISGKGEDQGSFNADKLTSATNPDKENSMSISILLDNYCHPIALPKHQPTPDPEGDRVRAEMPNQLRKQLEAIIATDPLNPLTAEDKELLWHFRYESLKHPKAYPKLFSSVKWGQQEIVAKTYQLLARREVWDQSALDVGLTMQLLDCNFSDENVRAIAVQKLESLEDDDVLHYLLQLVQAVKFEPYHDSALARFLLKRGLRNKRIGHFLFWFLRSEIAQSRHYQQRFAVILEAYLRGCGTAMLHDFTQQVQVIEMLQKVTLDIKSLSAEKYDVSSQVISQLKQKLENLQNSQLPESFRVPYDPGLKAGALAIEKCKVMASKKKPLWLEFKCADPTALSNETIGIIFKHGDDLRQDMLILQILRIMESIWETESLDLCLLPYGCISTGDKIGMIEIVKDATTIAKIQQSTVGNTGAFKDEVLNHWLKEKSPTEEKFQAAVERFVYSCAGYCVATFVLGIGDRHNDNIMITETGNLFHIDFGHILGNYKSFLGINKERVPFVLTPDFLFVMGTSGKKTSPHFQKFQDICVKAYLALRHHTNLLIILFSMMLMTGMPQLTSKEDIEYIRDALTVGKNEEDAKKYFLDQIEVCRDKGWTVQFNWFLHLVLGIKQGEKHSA
Chain of PI3-kinase p110-alpha/p85-alpha (P27986 whole entry): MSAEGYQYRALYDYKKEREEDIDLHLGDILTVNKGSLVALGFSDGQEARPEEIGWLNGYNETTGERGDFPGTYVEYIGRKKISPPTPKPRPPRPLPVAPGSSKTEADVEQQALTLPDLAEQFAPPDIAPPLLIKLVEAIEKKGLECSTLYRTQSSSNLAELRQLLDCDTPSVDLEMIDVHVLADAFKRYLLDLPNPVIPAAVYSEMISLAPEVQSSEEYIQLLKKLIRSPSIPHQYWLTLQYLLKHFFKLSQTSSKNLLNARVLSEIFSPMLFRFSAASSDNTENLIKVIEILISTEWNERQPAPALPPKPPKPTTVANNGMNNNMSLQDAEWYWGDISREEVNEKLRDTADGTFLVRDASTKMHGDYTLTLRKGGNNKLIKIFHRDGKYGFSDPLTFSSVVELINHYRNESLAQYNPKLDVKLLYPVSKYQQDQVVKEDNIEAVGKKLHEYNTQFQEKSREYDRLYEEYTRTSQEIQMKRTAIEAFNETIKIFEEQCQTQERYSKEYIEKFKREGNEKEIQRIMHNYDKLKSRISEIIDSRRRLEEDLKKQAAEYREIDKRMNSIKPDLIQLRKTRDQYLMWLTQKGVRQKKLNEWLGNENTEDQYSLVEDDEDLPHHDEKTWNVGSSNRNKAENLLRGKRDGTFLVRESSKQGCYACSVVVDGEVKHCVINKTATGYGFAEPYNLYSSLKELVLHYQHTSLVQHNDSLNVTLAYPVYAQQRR
Chain of PI3-kinase p110-alpha/p85-alpha (P42336 whole entry): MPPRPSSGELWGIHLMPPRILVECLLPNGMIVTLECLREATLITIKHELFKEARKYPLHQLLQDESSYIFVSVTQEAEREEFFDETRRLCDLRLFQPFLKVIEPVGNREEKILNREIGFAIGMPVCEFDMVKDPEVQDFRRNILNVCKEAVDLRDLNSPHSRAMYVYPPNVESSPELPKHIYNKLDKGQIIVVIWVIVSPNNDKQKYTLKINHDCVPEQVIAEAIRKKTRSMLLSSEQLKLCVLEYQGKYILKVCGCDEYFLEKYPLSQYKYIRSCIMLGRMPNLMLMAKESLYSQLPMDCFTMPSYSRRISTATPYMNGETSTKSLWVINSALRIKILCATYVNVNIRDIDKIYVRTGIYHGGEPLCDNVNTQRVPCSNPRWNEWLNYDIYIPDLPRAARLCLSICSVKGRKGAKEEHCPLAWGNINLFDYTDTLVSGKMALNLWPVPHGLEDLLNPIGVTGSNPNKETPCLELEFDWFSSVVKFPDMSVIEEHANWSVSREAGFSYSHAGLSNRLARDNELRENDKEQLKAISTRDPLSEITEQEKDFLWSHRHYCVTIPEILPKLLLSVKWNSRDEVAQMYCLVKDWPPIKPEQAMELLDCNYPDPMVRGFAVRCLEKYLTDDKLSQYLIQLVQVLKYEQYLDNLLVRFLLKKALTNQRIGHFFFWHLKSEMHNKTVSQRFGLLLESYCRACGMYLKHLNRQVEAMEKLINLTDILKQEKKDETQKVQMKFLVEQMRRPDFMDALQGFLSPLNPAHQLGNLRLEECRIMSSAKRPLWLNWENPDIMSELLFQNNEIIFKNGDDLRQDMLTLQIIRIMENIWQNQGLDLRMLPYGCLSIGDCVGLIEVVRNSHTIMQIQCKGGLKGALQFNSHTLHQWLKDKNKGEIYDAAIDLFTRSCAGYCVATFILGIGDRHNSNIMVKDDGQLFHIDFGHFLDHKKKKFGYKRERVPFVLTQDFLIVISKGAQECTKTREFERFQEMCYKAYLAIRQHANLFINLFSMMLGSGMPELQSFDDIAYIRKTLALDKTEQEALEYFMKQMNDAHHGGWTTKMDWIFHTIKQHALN
Chain of PI3-kinase p110-delta/p85-alpha (P27986 whole entry): as the sequence (P27986 whole entry) above
Chain of PI3-kinase p110-delta/p85-alpha (O00329 whole entry): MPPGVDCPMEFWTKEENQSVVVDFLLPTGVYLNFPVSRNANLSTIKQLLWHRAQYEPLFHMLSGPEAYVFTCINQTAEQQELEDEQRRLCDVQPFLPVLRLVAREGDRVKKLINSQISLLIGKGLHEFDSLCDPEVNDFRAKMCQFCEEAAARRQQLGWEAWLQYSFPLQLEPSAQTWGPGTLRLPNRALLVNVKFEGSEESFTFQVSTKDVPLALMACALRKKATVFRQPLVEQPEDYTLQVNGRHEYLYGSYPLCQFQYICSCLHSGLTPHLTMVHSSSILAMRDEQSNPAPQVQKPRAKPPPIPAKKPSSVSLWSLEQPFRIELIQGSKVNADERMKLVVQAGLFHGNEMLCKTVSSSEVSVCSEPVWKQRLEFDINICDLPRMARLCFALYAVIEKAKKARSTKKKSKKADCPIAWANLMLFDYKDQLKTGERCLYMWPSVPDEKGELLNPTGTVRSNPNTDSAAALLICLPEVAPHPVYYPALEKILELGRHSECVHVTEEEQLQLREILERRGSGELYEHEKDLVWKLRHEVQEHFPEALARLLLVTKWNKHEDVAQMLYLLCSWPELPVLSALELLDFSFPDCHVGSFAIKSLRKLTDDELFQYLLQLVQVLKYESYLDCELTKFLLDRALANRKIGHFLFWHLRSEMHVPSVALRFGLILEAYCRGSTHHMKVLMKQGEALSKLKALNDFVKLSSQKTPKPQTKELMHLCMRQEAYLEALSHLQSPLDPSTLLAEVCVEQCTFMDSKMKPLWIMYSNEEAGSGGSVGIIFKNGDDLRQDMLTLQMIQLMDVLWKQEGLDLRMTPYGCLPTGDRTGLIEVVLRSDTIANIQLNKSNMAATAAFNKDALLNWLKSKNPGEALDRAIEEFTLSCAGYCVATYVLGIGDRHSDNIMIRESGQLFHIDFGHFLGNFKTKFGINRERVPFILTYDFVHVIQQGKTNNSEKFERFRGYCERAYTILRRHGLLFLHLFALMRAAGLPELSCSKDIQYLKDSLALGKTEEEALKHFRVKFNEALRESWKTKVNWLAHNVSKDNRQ

Compound: C[C@H](Nc1nc(N)nc(N)c1C#N)c1nc2cccc(Cl)c2c(=O)n1-c1cc[nH]n1
- IC50 [1]: 54 nM
- Drug metabolism [2]: Metabolite_Notdetected

Compound: C[C@H](Nc1ncnc(N)c1C#N)c1nc2cccc(Cl)c2c(=O)n1-c1ccccc1
- IC50 [3]: 2030 nM
- IC50 [4]: 0.34 nM
- IC50 [1]: 154 nM

Compound: C[C@H](Nc1nc(N)nc(N)c1Cl)c1nc2c(Cl)cc(F)cc2c(=O)n1-c1cc[nH]n1
- inhibition in vivo at […] [5]: 64%
- inhibition in vivo at 3 mg/kg [6]: 42%
- IC50 [7]: > 25000 nM
- IC50 [8]: > 25000 nM
- EC50 [9]: 5.6 nM
- GI50 [10]: 120 nM
- GI50 [11]: 38 nM
- GI50 [12]: 12 nM
- GI50 [13]: 2 nM
- GI50 [14]: 80 nM
- Papp A→B [15]: 5.7 ×10⁻⁶ cm/s
- Papp B→A [16]: 21.7 ×10⁻⁶ cm/s
- clearance [17]: 4.33 mL/min/kg
- fraction unbound [18]: 0.0085
- clearance [19]: 4.33 mL/min/kg
- Vd [20]: 0.52 L/kg
- half-life [21]: 2.69 h
- MRT [22]: 1.97 h
- bioavailability [23]: 66 to 66.4%
- fraction unbound [24]: 0.0196
- clearance [25]: 4.17 mL/min/kg
- Vd [26]: 1.14 L/kg
- half-life [27]: 3.91 h
- MRT [28]: 4.7 h
- bioavailability [29]: 90.4%
- fraction unbound [30]: 0.0305
- clearance [31]: 4 mL/min/kg
- Vd [32]: 1.5 L/kg
- half-life [33]: 4.96 h
- MRT [34]: 6.28 h
- bioavailability [35]: 68.6%
- fraction unbound [36]: 0.0333
- clearance [37]: 6.83 mL/min/kg
- Vd [38]: 1.88 L/kg
- half-life [39]: 3.61 h
- MRT [40]: 4.54 h
- inhibition in vivo at 15 mg/kg [41]: 73%
- inhibition in vivo at […] [42]: 65%
- minimal effective dose [43]: 7.5 mg/kg
- inhibition in vivo at 15 mg/kg [44]: 64%

Compound: C[C@H](Nc1ncnc(N)c1C#N)c1nc2cccc(Cl)c2c(=O)n1-c1ccc(O)cc1
- IC50 [1]: 187 nM

Compound: C[C@H](Nc1nc(N)nc(N)c1Cl)c1nc2cccc(Cl)c2c(=O)n1-c1ccon1
- IC50 [1]: 499 nM

Compound: N#Cc1c(N[C@H](c2nc3c(Cl)cc(F)cc3c(=O)n2-c2cc[nH]n2)C2CC2)nc(N)nc1C(F)F
- IC50 [3]: 756 nM

Compound: CC[C@H](Nc1ncnc2[nH]cnc12)c1nc2cccc(F)c2c(=O)n1-c1ccc(O)cc1
- IC50 [3]: 1600 nM
- IC50 [4]: 14 nM
- IC50 [1]: 4300 nM

Compound: Nc1nc(N)c(Cl)c(N[C@H](c2nc3cccc(Cl)c3c(=O)n2-c2cc[nH]n2)C2CC2)n1
- IC50 [1]: 4150 nM
- Papp A→B [15]: 2.2 ×10⁻⁶ cm/s
- Papp B→A [16]: 11.8 ×10⁻⁶ cm/s
- clearance [17]: 9.67 mL/min/kg
- Vd [20]: 0.83 L/kg
- bioavailability [23]: 42%
- Drug metabolism [2]: Metabolite_Detected

Compound: C[C@H](Nc1nc(N)nc(N)c1Cl)c1nc2cccc(Cl)c2c(=O)n1-c1cc[nH]n1
- Papp A→B [15]: 1.1 ×10⁻⁶ cm/s
- Papp B→A [16]: 19.6 ×10⁻⁶ cm/s
- clearance [17]: 23.8 mL/min/kg
- Vd [20]: 1.29 L/kg
- bioavailability [23]: 26%

Compound: N#Cc1c(N)nc(N)nc1N[C@H](c1nc2cccc(Cl)c2c(=O)n1-c1cc[nH]n1)C1CC1
- IC50 [1]: 199 nM
- Drug metabolism [2]: Metabolite_Notdetected

Compound: N#Cc1c(N)nc(N)nc1N[C@H](c1nc2c(Cl)cc(F)cc2c(=O)n1-c1cc[nH]n1)C1CC1
- Papp A→B [15]: 1.5 ×10⁻⁶ cm/s
- Papp B→A [16]: 17.3 ×10⁻⁶ cm/s
- clearance [17]: 1.17 mL/min/kg
- Vd [20]: 0.22 L/kg
- bioavailability [23]: 12%
